The source made the active and inactive calls. No cut-off for these calls is given here.
Columns and labels:
[1] = biological target: Signal transducer and activator of transcription 3 (Mus musculus) (UniProt P42227); assay: Inhibition of STAT3 in mouse Ba/F3 NPM-ALK cells at 50 nM; format: cell-based; conditions: TDE = time-dependent effect
In short: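 Ba/F3 NPM-ALK or Karpas-299 cells held at 50 nM for times from 15 min onward. Phospho-NPM-ALK and phospho-STAT3 read by Western blot.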

KARPAS-299 [2] = assay: Inhibition of RAS/RAF/MAPK signaling in human Karpas299 cells assessed as ERK phosphorylation; format: cell-based
In short: (§1)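 Karpas-299 cells treated for 4 h with increasing concentrations or DMSO. Phospho-ERK and phospho-Akt read by Western blot.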

KARPAS-299 [3] = assay: Inhibition of PI3K/Akt signaling in human Karpas299 cells assessed as Akt phosphorylation; format: cell-based; in short: as §1
BaF3 = assay: Induction of apoptosis in mouse parental Ba/F3 cells at 50 nM after 48 hrs by annexin V assay; format: functional, cell-based
In short: (§2)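 Parental Ba/F3 (with IL-3), Ba/F3 NPM-ALK or SU-DHL-1 cells treated with 50 nM or DMSO for 48 h. Annexin V/7-AAD staining read by flow cytometry; percent Annexin V-positive cells counted.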

SU-DHL-1 = assay: Induction of apoptosis in human SUDHL1 cells at 50 nM after 48 hrs by annexin V assay; format: functional; in short: as §2
KARPAS-299 [4] = assay: Induction of apoptosis in human Karpas299 cells at 50 nM after 48 hrs by annexin V assay; format: functional; conditions: in the assay text read “72 hrs” for “48 hrs”
In short: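 Karpas-299 cells given 50 nM or DMSO, with flow cytometry every 24 h up to 72 h. Annexin V staining gave the percent of positive cells.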

KARPAS-299 [5] = assay: Cell cycle arrest in human Karpas299 cells by accumulation in G1 phase at 25 nM after 72 hrs; format: functional
In short: (§3)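 Karpas-299 cells exposed to 25 nM or DMSO for 24, 48 and 72 h, then fixed, stained with propidium iodide and analyzed for cell cycle distribution by flow cytometry. Three separate experiments.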

KARPAS-299 [6] = assay: Cell cycle arrest in human Karpas299 cells by accumulation in S phase at 25 nM after 72 hrs; format: functional; in short: as §3
[7] = Cmax in human Karpas299 cells xenografted SCID beige mouse at 20 mg/kg, po; format: ADME, organism-based, KARPAS-299; set-up: dose 20 mg/kg, route oral; conditions: in vivo
In short: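 Mice given a single oral dose of 20 mg/kg as a solution in 10% 1-methyl-2-pyrrolidinone/90% PEG 300. Plasma levels measured to give Cmax, bioavailability and elimination half-life.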

Mus musculus [8] = assay: Toxicity in human Karpas299 cells xenografted in SCID beige mouse at 10 mg/kg, po; format: organism-based, KARPAS-299; set-up: dose 10 mg/kg, route oral; conditions: in vivo
In short: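 Female Fox Chase SCID_Beige mice bearing i.v. Karpas-299 cells received 10 mg/kg orally once daily from 72 h after injection. Watched for signs of compound- or disease-related toxicity.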

BCR-ABL = assay: Antilymphomal activity against mouse Ba/F3 BCR-ABL cells xenografted in SCID beige mouse assessed as reduction in bioluminescence signal at 10 mg/kg, po once daily after 2 weeks; format: functional, organism-based; set-up: dose 10 mg/kg
In short: (§4)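 Female Fox Chase SCID_Beige mice injected in the tail vein with 1 × 10⁶ luciferase-expressing Ba/F3 BCR-ABL or Ba/F3 NPM-ALK cells. From 72 h, 10 mg/kg given orally once daily in 10% 1-methyl-2-pyrrolidinone/90% PEG 300, or vehicle. Bioluminescence imaged after 2 weeks; spleens weighed.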

[9] = Antilymphomal activity against mouse Ba/F3 NPM-ALK cells xenografted in SCID beige mouse assessed as reduction in bioluminescence signal at 10 mg/kg, po once daily after 2 weeks relative to control; format: functional; set-up: scale not given: the % may be the effect or the level left; in short: as §4
Mus musculus [10] = assay: Toxicity in mouse Ba/F3 NPM-ALK cells xenografted in SCID beige mouse assessed as reduction in spleen weight at 10 mg/kg, po; format: organism-based; set-up: dose 10 mg/kg, route oral; scale not given: the % may be the effect or the level left; conditions: in vivo
KARPAS-299 [11] = assay: Antilymphomal activity against human Karpas299 cells xenografted in SCID beige mouse assessed as reduction in NPM-ALK phosphorylation after 3.5 weeks of […] at 10 mg/kg for 3 days; format: functional, organism-based; set-up: dose 10 mg/kg
In short: (§5)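 Female Fox Chase SCID_Beige mice given 1 × 10⁶ Karpas-299 cells by tail vein. Treatment began at 3.5 weeks, once palpable lymphomas had formed. Drug at 10 mg/kg or vehicle for 3 days, 3 mice per arm. Killed 4 h after the third dose. Excised lymph nodes immunoblotted for NPM-ALK and Stat3 phosphorylation.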

KARPAS-299 [12] = assay: Antilymphomal activity against human Karpas299 cells xenografted in SCID beige mouse assessed as reduction in downstream target STAT3 phosphorylation after 3.5 weeks of […] at 10 mg/kg for 3 days; format: functional, organism-based; set-up: dose 10 mg/kg; in short: as §5
KARPAS-299 [13] = assay: Antilymphomal activity against human Karpas299 cells xenografted in SCIDbeige mouse assessed as reduction in CD30 expression in lymph nodes after 3.5 weeks of […] at 10 mg/kg for 3 days; format: functional, organism-based; set-up: dose 10 mg/kg
In short: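 Female Fox Chase SCID_Beige mice given Karpas-299 cells i.v. and left 3.5 weeks until lymphomas were palpable. Then dosed at 10 mg/kg or vehicle for 3 days. Killed 4 h after the third dose. Excised lymph node sections scored for CD30 by immunohistochemistry.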

KARPAS-299 [14] = assay: Inhibition of human Karpas299 cells assessed as reduction in CD30 receptor expression on cell surface after 24 hrs; format: functional; set-up: scale not given: the % may be the effect or the level left
In short: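 Karpas-299 cells cultured with drug for 24 h. Surface CD30 receptor expression then measured.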

Chain of Signal transducer and activator of transcription 3 (Mus musculus) (P42227 whole entry): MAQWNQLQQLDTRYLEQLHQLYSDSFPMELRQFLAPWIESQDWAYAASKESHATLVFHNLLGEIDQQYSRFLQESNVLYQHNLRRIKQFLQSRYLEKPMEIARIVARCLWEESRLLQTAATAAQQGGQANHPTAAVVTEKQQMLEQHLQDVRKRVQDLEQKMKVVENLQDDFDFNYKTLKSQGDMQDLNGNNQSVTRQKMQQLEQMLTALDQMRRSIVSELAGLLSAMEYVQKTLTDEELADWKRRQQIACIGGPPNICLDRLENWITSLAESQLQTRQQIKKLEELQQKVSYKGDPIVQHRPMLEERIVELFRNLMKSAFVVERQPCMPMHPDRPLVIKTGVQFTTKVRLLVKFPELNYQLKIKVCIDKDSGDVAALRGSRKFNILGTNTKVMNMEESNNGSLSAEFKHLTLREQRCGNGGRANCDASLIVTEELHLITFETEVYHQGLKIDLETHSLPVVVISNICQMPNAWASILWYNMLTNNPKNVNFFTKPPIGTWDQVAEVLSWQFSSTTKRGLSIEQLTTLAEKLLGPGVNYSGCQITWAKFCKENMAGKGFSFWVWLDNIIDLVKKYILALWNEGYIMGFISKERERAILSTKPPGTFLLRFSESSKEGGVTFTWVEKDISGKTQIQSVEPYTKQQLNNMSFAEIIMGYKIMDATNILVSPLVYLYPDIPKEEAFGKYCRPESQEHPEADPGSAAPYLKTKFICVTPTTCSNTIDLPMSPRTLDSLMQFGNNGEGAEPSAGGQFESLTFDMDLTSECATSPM

Structure (SMILES): COc1cc(N2CCC(N3CCN(C)CC3)CC2)ccc1Nc1ncc(Cl)c(Nc2ccccc2S(=O)(=O)C(C)C)n1 [TAE-684]
- Activity [1]: tde
- Activity (KARPAS-299 [2]): Dose-dependent effect
- Activity (KARPAS-299 [3]): Dose-dependent effect
- Activity (BaF3): inactive
- Activity (SU-DHL-1): 70%
- Activity (KARPAS-299 [4]): 20%
- Activity (KARPAS-299 [5]): 72%
- Activity (KARPAS-299 [6]): 14%
- Cmax [7]: 800 nM
- Activity (Mus musculus [8]): Non-toxic
- Activity (BCR-ABL): inactive
- Activity [9]: >99%
- Activity (Mus musculus [10]): 80%
- Activity (KARPAS-299 [11]): Active
- Activity (KARPAS-299 [12]): Active
- Activity (KARPAS-299 [13]): Active
- Activity (KARPAS-299 [14]): 80%
